Source: ChEMBL document CHEMBL4152221, “Synthesis and structure-activity relationship of furoquinolinediones as inhibitors of Tyrosyl-DNA phosphodiesterase 2 (TDP2)” (Eur J Med Chem, 2018)
Calls of active or inactive are those of the source.

Columns and labels:
[1] = biological target: T1, Tyrosyl-DNA phosphodiesterase 1 (Homo sapiens, UniProt Q9NUW8); assay: Inhibition of recombinant TDP1 (unknown origin) at 111 uM using 5'-[32P]-labeled N14Y as substrate after 15 mins by PAGE analysis
Outline: (§1)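 5'-32P-labeled N14Y (3'-phosphotyrosyl single-stranded oligo) at 1 nM with 10 pM recombinant TDP1, 15 min at room temperature. Three-fold dilutions up to 111 μM. Gels scanned and quantified by densitometry. Positive control: AM-8-3.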

[2] = biological target: T2, Tyrosyl-DNA phosphodiesterase 2 (Homo sapiens) (UniProt O95551); assay: Inhibition of recombinant human TDP2 at 111 uM using alpha-[32P]-cordycepin-3'-labeled TY18 as substrate after 15 mins by PAGE analysis
T2 sequence (whole entry): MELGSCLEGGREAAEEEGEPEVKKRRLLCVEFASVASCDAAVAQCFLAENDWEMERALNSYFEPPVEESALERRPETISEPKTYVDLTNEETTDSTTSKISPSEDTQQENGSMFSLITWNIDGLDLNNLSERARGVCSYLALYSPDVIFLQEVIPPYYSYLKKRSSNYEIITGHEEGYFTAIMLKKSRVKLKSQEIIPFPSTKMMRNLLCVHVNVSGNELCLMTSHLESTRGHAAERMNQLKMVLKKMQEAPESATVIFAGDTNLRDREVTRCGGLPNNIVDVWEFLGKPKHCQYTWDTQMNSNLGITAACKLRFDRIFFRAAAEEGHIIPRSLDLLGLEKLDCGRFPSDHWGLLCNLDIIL
Outline: (§2)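 32P-cordycepin-3'-labeled TY18 substrate at 1 nM with 25 pM recombinant human TDP2, 15 min at room temperature. Buffer: 50 mM Tris-HCl pH 7.5, 80 mM KCl, 5 mM MgCl2, 0.1 mM EDTA, 1 mM DTT, 40 μg/mL BSA, 0.01% Tween 20. Six or eight three-fold dilutions up to 111 μM. Gel densitometry; IC50 is mean ± SD of ≥3 independent experiments. Positive control: SV-163.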

[3] = biological target: T3, Tyrosyl-DNA phosphodiesterase 2 (Homo sapiens, UniProt O95551); assay: Inhibition of human TDP2 expressed in TDP2 deficient chicken DT40 whole cell extracts using TY19 DNA as substrate after 15 mins by PAGE analysis
T3 sequence (O95551 whole entry): T2 sequence (whole entry)
Outline: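 Extract from 1×10^7 TDP2-knockout DT40 cells complemented with human TDP2, lysed 15 min on ice, spun at 12000 g for 10 min, stored at -80 °C. TY19 substrate at 1 nM with 5 μg/mL extract, ±inhibitor, 15 min at room temperature in LMP2 buffer. Gel densitometry. IC50 is mean ± SD of ≥3 independent experiments.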

[4] = biological target: T2, Tyrosyl-DNA phosphodiesterase 2 (Homo sapiens); assay: (§3) Inhibition of recombinant human TDP2 using TY18 (alpha-[32P]-cordycepin-3'-labeled) as substrate after 15 mins by PAGE analysis; outline: as §2
[5] = biological target: T3, Tyrosyl-DNA phosphodiesterase 2; assay: as §3; outline: as §2
[6] = biological target: DNA topoisomerase 2-alpha (Homo sapiens) (UniProt P11388); assay: Poisoning activity at Top2alpha in human CCRF-CEM cells assessed as TOP2-DNA covalent cleavage complex up to 100 uM after 2 hrs by Western blot analysis based ICE assay; format: cell-based
Outline: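 ICE assay: 60×10^5 CCRF-CEM cells exposed to compound for 2 h, then lysed in 1% Sarkosyl to detect TOP2–DNA covalent cleavage complexes. Etoposide at 10 and 50 μM served as positive control, with one lane co-treated with 10 μM etoposide.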

[7] = biological target: T4, DNA topoisomerase 1 (Homo sapiens) (UniProt P11387); assay: Inhibition of Top1 (unknown origin) assessed as decrease in relaxation of supercoiled pBR322 DNA at 25 uM
T4 sequence (whole entry): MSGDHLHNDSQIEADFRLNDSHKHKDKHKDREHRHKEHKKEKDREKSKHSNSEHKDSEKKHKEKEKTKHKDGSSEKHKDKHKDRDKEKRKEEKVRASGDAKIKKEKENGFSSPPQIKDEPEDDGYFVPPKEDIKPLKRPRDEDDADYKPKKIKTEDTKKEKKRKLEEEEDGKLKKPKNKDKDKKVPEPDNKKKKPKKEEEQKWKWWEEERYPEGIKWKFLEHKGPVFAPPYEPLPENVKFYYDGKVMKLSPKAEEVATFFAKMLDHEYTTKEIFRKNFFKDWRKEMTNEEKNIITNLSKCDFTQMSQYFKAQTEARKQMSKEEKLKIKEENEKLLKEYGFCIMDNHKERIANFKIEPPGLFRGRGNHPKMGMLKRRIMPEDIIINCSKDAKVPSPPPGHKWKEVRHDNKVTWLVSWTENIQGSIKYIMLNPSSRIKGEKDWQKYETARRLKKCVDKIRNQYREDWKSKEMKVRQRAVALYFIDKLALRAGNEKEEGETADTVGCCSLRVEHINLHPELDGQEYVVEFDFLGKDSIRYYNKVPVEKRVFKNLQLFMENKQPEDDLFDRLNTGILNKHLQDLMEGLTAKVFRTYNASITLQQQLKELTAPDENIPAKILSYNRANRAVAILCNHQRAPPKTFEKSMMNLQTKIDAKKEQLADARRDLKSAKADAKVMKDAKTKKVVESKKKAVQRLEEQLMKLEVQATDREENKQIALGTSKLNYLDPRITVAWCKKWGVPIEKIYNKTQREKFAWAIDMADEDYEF
Outline: (§4)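 Supercoiled pBR322 plasmid incubated with TOP1 or TOP2 enzyme, with or without test compound at 25 μM. Relaxed and supercoiled forms separated on agarose gel. Positive controls: camptothecin for TOP1, etoposide for TOP2.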

[8] = species: Homo sapiens; assay: Inhibition of Top2 (unknown origin) assessed as decrease in relaxation of supercoiled pBR322 DNA at 25 uM; outline: as §4
[9] = biological target: T1, Tyrosyl-DNA phosphodiesterase 1; assay: Inhibition of recombinant TDP1 (unknown origin) using 5'-[32P]-labeled N14Y as substrate after 15 mins by PAGE analysis; outline: as §1
[10] = biological target: DNA topoisomerase 2-alpha (Homo sapiens) (UniProt P11388); assay: Poisoning activity at Top2alpha in human CCRF-CEM cells assessed as TOP2-DNA covalent cleavage complex up to 50 uM after 2 hrs by Western blot analysis based ICE assay; format: cell-based
Outline: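 60×10^5 CCRF-CEM cells treated 2 h with compound at 10 or 50 μM, alone or combined with 10 μM etoposide, then lysed in 1% Sarkosyl. TOP2-DNA covalent complexes detected by ICE assay. Etoposide at 10 and 50 μM served as positive control.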

T1 sequence (Q9NUW8 whole entry): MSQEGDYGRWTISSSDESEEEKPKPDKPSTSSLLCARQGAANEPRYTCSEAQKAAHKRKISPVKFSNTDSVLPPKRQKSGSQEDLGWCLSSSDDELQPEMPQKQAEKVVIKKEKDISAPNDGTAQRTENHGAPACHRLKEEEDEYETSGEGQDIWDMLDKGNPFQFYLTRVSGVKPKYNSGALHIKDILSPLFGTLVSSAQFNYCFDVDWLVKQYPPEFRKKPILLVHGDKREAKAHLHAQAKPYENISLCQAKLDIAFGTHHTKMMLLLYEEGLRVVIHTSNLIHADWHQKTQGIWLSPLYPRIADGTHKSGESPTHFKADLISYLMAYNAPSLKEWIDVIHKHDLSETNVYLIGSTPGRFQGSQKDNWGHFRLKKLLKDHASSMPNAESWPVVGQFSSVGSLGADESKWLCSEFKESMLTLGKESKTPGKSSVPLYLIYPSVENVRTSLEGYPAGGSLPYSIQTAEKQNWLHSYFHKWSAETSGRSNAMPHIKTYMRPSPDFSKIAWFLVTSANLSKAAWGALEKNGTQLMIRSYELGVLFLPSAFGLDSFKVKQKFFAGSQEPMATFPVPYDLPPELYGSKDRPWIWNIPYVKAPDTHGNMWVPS
Chain of DNA topoisomerase 2-alpha (Homo sapiens) (P11388 whole entry): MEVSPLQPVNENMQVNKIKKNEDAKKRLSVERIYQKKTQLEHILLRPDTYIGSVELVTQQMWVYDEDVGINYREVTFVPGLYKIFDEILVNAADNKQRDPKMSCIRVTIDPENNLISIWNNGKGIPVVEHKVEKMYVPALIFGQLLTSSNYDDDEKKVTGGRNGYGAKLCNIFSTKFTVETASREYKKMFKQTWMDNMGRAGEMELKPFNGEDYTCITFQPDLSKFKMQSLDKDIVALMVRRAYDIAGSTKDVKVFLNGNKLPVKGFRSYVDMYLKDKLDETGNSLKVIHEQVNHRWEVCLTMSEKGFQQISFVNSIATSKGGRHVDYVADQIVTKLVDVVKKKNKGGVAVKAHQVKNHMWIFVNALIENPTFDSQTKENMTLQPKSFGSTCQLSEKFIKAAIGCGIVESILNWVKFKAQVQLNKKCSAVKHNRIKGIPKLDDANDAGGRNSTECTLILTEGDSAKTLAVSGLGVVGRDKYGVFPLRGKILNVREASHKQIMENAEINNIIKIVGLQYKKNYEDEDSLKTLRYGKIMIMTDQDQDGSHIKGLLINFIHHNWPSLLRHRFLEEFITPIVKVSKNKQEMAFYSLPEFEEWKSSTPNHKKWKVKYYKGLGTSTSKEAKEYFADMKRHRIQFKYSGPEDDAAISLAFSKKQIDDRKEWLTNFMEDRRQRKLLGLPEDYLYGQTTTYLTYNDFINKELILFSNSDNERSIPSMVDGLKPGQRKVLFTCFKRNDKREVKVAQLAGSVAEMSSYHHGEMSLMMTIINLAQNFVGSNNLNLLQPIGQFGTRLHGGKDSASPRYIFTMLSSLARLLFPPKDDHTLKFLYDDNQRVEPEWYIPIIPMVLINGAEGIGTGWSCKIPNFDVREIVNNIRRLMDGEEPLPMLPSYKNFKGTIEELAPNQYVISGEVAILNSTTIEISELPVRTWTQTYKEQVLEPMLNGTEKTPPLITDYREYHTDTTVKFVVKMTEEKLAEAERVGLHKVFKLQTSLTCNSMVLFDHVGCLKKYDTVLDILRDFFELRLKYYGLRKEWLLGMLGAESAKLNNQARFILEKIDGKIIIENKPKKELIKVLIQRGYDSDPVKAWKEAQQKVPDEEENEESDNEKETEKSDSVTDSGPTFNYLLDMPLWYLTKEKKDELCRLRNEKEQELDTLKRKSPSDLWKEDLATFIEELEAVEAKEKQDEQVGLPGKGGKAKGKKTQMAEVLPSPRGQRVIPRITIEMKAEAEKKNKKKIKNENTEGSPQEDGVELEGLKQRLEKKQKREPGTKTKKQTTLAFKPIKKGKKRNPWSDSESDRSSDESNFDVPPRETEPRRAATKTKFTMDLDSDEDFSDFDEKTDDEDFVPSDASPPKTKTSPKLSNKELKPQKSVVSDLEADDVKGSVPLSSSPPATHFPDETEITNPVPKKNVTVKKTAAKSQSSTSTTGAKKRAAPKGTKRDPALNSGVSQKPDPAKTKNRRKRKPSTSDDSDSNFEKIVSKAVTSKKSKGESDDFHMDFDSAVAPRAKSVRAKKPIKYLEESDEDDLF

Structure (SMILES)	inhibition [1]	inhibition [2] [%]	IC50 [3] [µM]	inhibition [4]	IC50 [5] [µM]	Activity [6]	inhibition [7]	inhibition [8]	IC50 [9] [µM]	Activity [10]
Cc1oc2c(c1C(=O)Oc1ccccc1O)C(=O)c1ncccc1C2=O	inactive	100	6.6	Dose-dependent effect	7.6	–	–	–	–	–
Cc1oc2c(c1C(=O)OCCO)C(=O)c1ncccc1C2=O	inactive	100	9.8	Dose-dependent effect	20	–	–	–	–	–
N#Cc1ccc2cc3c(=O)[nH]c(=O)nc-3n(-c3cccc(-c4nnn[nH]4)c3)c2c1	–	100	–	Dose-dependent effect	–	–	–	–	–	–
Cc1oc2c(c1C(=O)Oc1cccc(O)c1)C(=O)c1ncccc1C2=O	inactive	100	8.8	Dose-dependent effect	29	–	–	–	–	–
CCOC(=O)c1c(C)oc2c1C(=O)c1ncccc1C2=O	inactive	–	22	–	11	inactive	inactive	inactive	–	–
CCOC(=O)c1noc2c1C(=O)c1ncccc1C2=O	inactive	100	3.1	Dose-dependent effect	3.3	–	inactive	inactive	–	–
Cc1oc2c(c1C(=O)OCCCO)C(=O)c1ncccc1C2=O	inactive	100	11	Dose-dependent effect	17	–	–	–	–	–
Cc1oc2c(c1C(=O)Oc1ccc([N+](=O)[O-])cc1)C(=O)c1ncccc1C2=O	–	–	–	–	28	–	–	–	48	–
COC(=O)c1sccc1OC(=O)c1c(C)oc2c1C(=O)c1ncccc1C2=O	–	–	24	–	22	–	–	–	38	–
Cc1oc2c(c1C(=O)OC[C@@H](O)CO)C(=O)c1ncccc1C2=O	inactive	100	14	Dose-dependent effect	12	–	–	–	–	–
Cc1oc2c(c1C(=O)Oc1ccccc1)C(=O)c1ncccc1C2=O	inactive	100	10	Dose-dependent effect	18	–	–	–	–	–
CCOC(=O)c1noc2c1C(=O)c1cccnc1C2=O	inactive	100	2.1	Dose-dependent effect	1.9	–	inactive	inactive	–	inactive
C#Cc1cccc(OC(=O)c2c(C)oc3c2C(=O)c2ncccc2C3=O)c1	inactive	–	13	–	43	–	–	–	–	–
CC(=O)N1CCN(c2ccc(OC(=O)c3c(C)oc4c3C(=O)c3ncccc3C4=O)cc2)CC1	inactive	–	34	–	37	–	–	–	–	–
